According to ChEMBL document CHEMBL1629475, “Synthesis of new chalcone derivatives containing a rhodanine-3-acetic acid moiety with potential anti-bacterial activity” (2010):
Converted amounts (≈) assume the structure as drawn. The source made the active and inactive calls. The calls are words filed in the database; no cut-off is given here.

Assays:
Staphylococcus aureus [1] = assay: Antibacterial activity against Staphylococcus aureus KCTC 209 after 20 hrs by twofold serial dilution technique; type: functional; settings: KCTC 209, 20 h
Procedure, shortened: (§1)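 Inoculum was 10⁵ CFU/mL. MIC was read after 20 h at 37 °C. The MRSA and QRSA strains were multidrug-resistant clinical isolates. Oxacillin and norfloxacin served as positive controls.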

Escherichia coli [2] = assay: Antibacterial activity against Escherichia coli 1924 after 20 hrs by twofold serial dilution technique; type: functional; settings: Escherichia coli, 1924, 20 h; procedure, shortened: as §1
Staphylococcus aureus [3] = assay: Antibacterial activity against Staphylococcus aureus QRSA CCARM 3519 after 20 hrs by twofold serial dilution technique; type: functional; settings: QRSA CCARM 3519, 20 h; procedure, shortened: as §1
Escherichia coli [4] = assay: Antibacterial activity against Escherichia coli 1356 after 20 hrs by twofold serial dilution technique; type: functional; settings: Escherichia coli, 1356, 20 h; procedure, shortened: as §1
Staphylococcus aureus [5] = assay: Antibacterial activity against Staphylococcus aureus MRSA CCARM 3167 after 20 hrs by twofold serial dilution technique; type: functional; settings: MRSA CCARM 3167, 20 h; procedure, shortened: as §1
Streptococcus mutans [6] = assay: Antibacterial activity against Streptococcus mutans KCTC 3289 after 20 hrs by twofold serial dilution technique; type: functional; settings: KCTC 3289, 20 h
Procedure, shortened: (§2)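 Inoculum was 10⁵ CFU/mL, and MIC was read after incubation at 37 °C for 20 h. Oxacillin and norfloxacin were the positive controls.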

Staphylococcus aureus [7] = assay: Antibacterial activity against Staphylococcus aureus QRSA CCARM 3505 after 20 hrs by twofold serial dilution technique; type: functional; settings: QRSA CCARM 3505, 20 h; procedure, shortened: as §1
Staphylococcus aureus [8] = assay: Antibacterial activity against Staphylococcus aureus RN 4220 after 20 hrs by twofold serial dilution technique; type: functional; settings: RN 4220, 20 h; procedure, shortened: as §1
Staphylococcus aureus [9] = assay: Antibacterial activity against Staphylococcus aureus MRSA CCARM 3506 after 20 hrs by twofold serial dilution technique; type: functional; settings: MRSA CCARM 3506, 20 h; procedure, shortened: as §1
Streptococcus mutans [10] = assay: Antibacterial activity against Streptococcus mutans KCTC 3065 after 20 hrs by twofold serial dilution technique; type: functional; settings: KCTC 3065, 20 h; procedure, shortened: as §2
Staphylococcus aureus [11] = assay: Antibacterial activity against Staphylococcus aureus KCTC 503 after 20 hrs by twofold serial dilution technique; type: functional; settings: KCTC 503, 20 h; procedure, shortened: as §1
Escherichia coli [12] = assay: Antibacterial activity against Escherichia coli 1924 at 64 ug/ml; type: functional, organism-based
Escherichia coli [13] = assay: Antibacterial activity against Escherichia coli 1356 at 64 ug/ml; type: functional, organism-based

SMILES	MIC (Staphylococcus aureus [1])	MIC (Escherichia coli [2])	MIC (Staphylococcus aureus [3])	MIC (Escherichia coli [4])	MIC (Staphylococcus aureus [5])	MIC (Streptococcus mutans [6])	MIC (Staphylococcus aureus [7])	MIC (Staphylococcus aureus [8])	MIC (Staphylococcus aureus [9])	MIC (Streptococcus mutans [10])	MIC (Staphylococcus aureus [11])	Activity (Escherichia coli [12])	Activity (Escherichia coli [13])
Cc1onc(-c2ccccc2)c1C(=O)N[C@@H]1C(=O)N2[C@@H]1SC(C)(C)[C@@H]2C(=O)O [OXACILLIN]	1 µg/mL (≈ 2.49 µM)	> 64 µg/mL	1 µg/mL (≈ 2.49 µM)	> 64 µg/mL	> 64 µg/mL	1 µg/mL (≈ 2.49 µM)	1 µg/mL (≈ 2.49 µM)	1 µg/mL (≈ 2.49 µM)	> 64 µg/mL	1 µg/mL (≈ 2.49 µM)	1 µg/mL (≈ 2.49 µM)		
O=C(O)CN1C(=O)/C(=C\c2ccc(/C=C/C(=O)c3cccc(F)c3)cc2)SC1=S	64 µg/mL (≈ 150 µM)	> 64 µg/mL		> 64 µg/mL		64 µg/mL (≈ 150 µM)		64 µg/mL (≈ 150 µM)		64 µg/mL (≈ 150 µM)	64 µg/mL (≈ 150 µM)	inactive	inactive
CCn1cc(C(=O)O)c(=O)c2cc(F)c(N3CCNCC3)cc21 [NORFLOXACIN]	4 µg/mL (≈ 12.5 µM)	16 µg/mL (≈ 50.1 µM)	> 64 µg/mL	16 µg/mL (≈ 50.1 µM)	8 µg/mL (≈ 25.1 µM)	1 µg/mL (≈ 3.13 µM)	> 64 µg/mL	2 µg/mL (≈ 6.26 µM)	4 µg/mL (≈ 12.5 µM)	1 µg/mL (≈ 3.13 µM)	2 µg/mL (≈ 6.26 µM)		
O=Cc1ccc(/C=C/C(=O)c2ccc(Cl)cc2Cl)cc1	64 µg/mL (≈ 210 µM)	> 64 µg/mL		> 64 µg/mL		> 64 µg/mL		64 µg/mL (≈ 210 µM)		> 64 µg/mL	64 µg/mL (≈ 210 µM)	inactive	inactive
O=C(O)CN1C(=O)/C(=C\c2ccc(/C=C/C(=O)c3ccc(Cl)cc3Cl)cc2)SC1=S	2 µg/mL (≈ 4.18 µM)	> 64 µg/mL	2 µg/mL (≈ 4.18 µM)	> 64 µg/mL	2 µg/mL (≈ 4.18 µM)	2 µg/mL (≈ 4.18 µM)	2 µg/mL (≈ 4.18 µM)	2 µg/mL (≈ 4.18 µM)	2 µg/mL (≈ 4.18 µM)	2 µg/mL (≈ 4.18 µM)	2 µg/mL (≈ 4.18 µM)	inactive	inactive
CC(=O)Nc1ccc(C(=O)/C=C/c2ccc(/C=C3/SC(=S)N(CC(=O)O)C3=O)cc2)cc1	> 64 µg/mL	> 64 µg/mL		> 64 µg/mL		> 64 µg/mL		> 64 µg/mL		> 64 µg/mL	> 64 µg/mL	inactive	inactive
O=C(O)CN1C(=O)/C(=C\c2ccc(/C=C/C(=O)c3ccccc3)cc2)SC1=S	32 µg/mL (≈ 78.1 µM)	> 64 µg/mL		> 64 µg/mL		64 µg/mL (≈ 156 µM)		32 µg/mL (≈ 78.1 µM)		64 µg/mL (≈ 156 µM)	32 µg/mL (≈ 78.1 µM)	inactive	inactive
COCOc1cccc(C(=O)/C=C/c2ccc(/C=C3/SC(=S)N(CC(=O)O)C3=O)cc2)c1	> 64 µg/mL	> 64 µg/mL		> 64 µg/mL		> 64 µg/mL		> 64 µg/mL		> 64 µg/mL	> 64 µg/mL	inactive	inactive
COc1ccc(C(=O)/C=C/c2ccc(/C=C3/SC(=S)N(CC(=O)O)C3=O)cc2)cc1	64 µg/mL (≈ 146 µM)	> 64 µg/mL		> 64 µg/mL		64 µg/mL (≈ 146 µM)		64 µg/mL (≈ 146 µM)		64 µg/mL (≈ 146 µM)	64 µg/mL (≈ 146 µM)	inactive	inactive

Now from value to compound, other results behind:

MIC (Staphylococcus aureus [1])	MIC (Escherichia coli [2])	MIC (Staphylococcus aureus [3])	MIC (Escherichia coli [4])	MIC (Staphylococcus aureus [5])	MIC (Streptococcus mutans [6])	MIC (Staphylococcus aureus [7])	MIC (Staphylococcus aureus [8])	MIC (Staphylococcus aureus [9])	MIC (Streptococcus mutans [10])	MIC (Staphylococcus aureus [11])	SMILES	Activity (Escherichia coli [12])	Activity (Escherichia coli [13])
4 µg/mL (≈ 9.14 µM)	> 64 µg/mL	4 µg/mL (≈ 9.14 µM)	> 64 µg/mL	4 µg/mL (≈ 9.14 µM)	8 µg/mL (≈ 18.3 µM)	4 µg/mL (≈ 9.14 µM)	4 µg/mL (≈ 9.14 µM)	4 µg/mL (≈ 9.14 µM)	4 µg/mL (≈ 9.14 µM)	4 µg/mL (≈ 9.14 µM)	Cc1ccc(C(=O)/C=C/c2ccc(/C=C3/SC(=S)N(CC(=O)O)C3=O)cc2)c(C)c1	inactive	inactive
4 µg/mL (≈ 9.01 µM)	> 64 µg/mL	4 µg/mL (≈ 9.01 µM)	> 64 µg/mL	4 µg/mL (≈ 9.01 µM)	4 µg/mL (≈ 9.01 µM)	4 µg/mL (≈ 9.01 µM)	4 µg/mL (≈ 9.01 µM)	4 µg/mL (≈ 9.01 µM)	4 µg/mL (≈ 9.01 µM)	4 µg/mL (≈ 9.01 µM)	O=C(O)CN1C(=O)/C(=C\c2ccc(/C=C/C(=O)c3ccc(Cl)cc3)cc2)SC1=S	inactive	inactive
4 µg/mL (≈ 9.36 µM)	> 64 µg/mL	4 µg/mL (≈ 9.36 µM)	> 64 µg/mL	4 µg/mL (≈ 9.36 µM)	4 µg/mL (≈ 9.36 µM)	4 µg/mL (≈ 9.36 µM)	4 µg/mL (≈ 9.36 µM)	4 µg/mL (≈ 9.36 µM)	4 µg/mL (≈ 9.36 µM)	4 µg/mL (≈ 9.36 µM)	O=C(O)CN1C(=O)/C(=C\c2ccc(/C=C/C(=O)c3ccc(F)cc3)cc2)SC1=S	inactive	inactive
8 µg/mL (≈ 18.2 µM)	> 64 µg/mL	8 µg/mL (≈ 18.2 µM)	> 64 µg/mL	8 µg/mL (≈ 18.2 µM)	8 µg/mL (≈ 18.2 µM)	8 µg/mL (≈ 18.2 µM)	8 µg/mL (≈ 18.2 µM)	8 µg/mL (≈ 18.2 µM)	8 µg/mL (≈ 18.2 µM)	8 µg/mL (≈ 18.2 µM)	COc1cccc(C(=O)/C=C/c2ccc(/C=C3/SC(=S)N(CC(=O)O)C3=O)cc2)c1	inactive	inactive
64 µg/mL (≈ 144 µM)	> 64 µg/mL		> 64 µg/mL		64 µg/mL (≈ 144 µM)		64 µg/mL (≈ 144 µM)		64 µg/mL (≈ 144 µM)	64 µg/mL (≈ 144 µM)	O=C(O)CN1C(=O)/C(=C\c2ccc(/C=C/C(=O)c3cccc(Cl)c3)cc2)SC1=S	inactive	inactive
8 µg/mL (≈ 16.4 µM)	> 64 µg/mL	8 µg/mL (≈ 16.4 µM)	> 64 µg/mL	8 µg/mL (≈ 16.4 µM)	8 µg/mL (≈ 16.4 µM)	8 µg/mL (≈ 16.4 µM)	8 µg/mL (≈ 16.4 µM)	8 µg/mL (≈ 16.4 µM)	8 µg/mL (≈ 16.4 µM)	8 µg/mL (≈ 16.4 µM)	O=C(O)CN1C(=O)/C(=C\c2ccc(/C=C/C(=O)c3cccc(Br)c3)cc2)SC1=S	inactive	inactive
4 µg/mL (≈ 8.8 µM)	> 64 µg/mL	4 µg/mL (≈ 8.8 µM)	> 64 µg/mL	4 µg/mL (≈ 8.8 µM)	8 µg/mL (≈ 17.6 µM)	4 µg/mL (≈ 8.8 µM)	4 µg/mL (≈ 8.8 µM)	4 µg/mL (≈ 8.8 µM)	8 µg/mL (≈ 17.6 µM)	4 µg/mL (≈ 8.8 µM)	O=C(O)CN1C(=O)/C(=C\c2ccc(/C=C/C(=O)c3ccc([N+](=O)[O-])cc3)cc2)SC1=S	inactive	inactive
> 64 µg/mL	> 64 µg/mL		> 64 µg/mL		> 64 µg/mL		> 64 µg/mL		> 64 µg/mL	> 64 µg/mL	COCOc1ccc(C(=O)/C=C/c2ccc(/C=C3/SC(=S)N(CC(=O)O)C3=O)cc2)cc1	inactive	inactive
4 µg/mL (≈ 8.19 µM)	> 64 µg/mL	4 µg/mL (≈ 8.19 µM)	> 64 µg/mL	4 µg/mL (≈ 8.19 µM)	4 µg/mL (≈ 8.19 µM)	4 µg/mL (≈ 8.19 µM)	4 µg/mL (≈ 8.19 µM)	4 µg/mL (≈ 8.19 µM)	4 µg/mL (≈ 8.19 µM)	4 µg/mL (≈ 8.19 µM)	O=C(O)CN1C(=O)/C(=C\c2ccc(/C=C/C(=O)c3ccc(Br)cc3)cc2)SC1=S	inactive	inactive
64 µg/mL (≈ 151 µM)	> 64 µg/mL		> 64 µg/mL		64 µg/mL (≈ 151 µM)		64 µg/mL (≈ 151 µM)		64 µg/mL (≈ 151 µM)	64 µg/mL (≈ 151 µM)	Cc1ccc(C(=O)/C=C/c2ccc(/C=C3/SC(=S)N(CC(=O)O)C3=O)cc2)cc1	inactive	inactive
